# Results taken from ChEMBL document CHEMBL1629583, “Establishment of in vitro susceptibility testing methodologies and comparative activities of piperacillin in combination with the penem {beta}-lactamase inhibitor BLI-489” (2009).
# Key:
# Assay type in all cases: functional
# [1] = test system: Peptostreptococcus anaerobius; experiment: Antimicrobial activity against Peptostreptococcus anaerobius clinical isolate after 18 to 22 hrs by broth microdilution method in presence of beta-lactamase inhibitor BLI-489
# [2] = test system: Escherichia coli; experiment: Antimicrobial activity against Escherichia coli clinical isolate after 18 to 22 hrs by broth microdilution method in presence of beta-lactamase inhibitor BLI-489
# Outline: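 CLSI broth microdilution in Mueller-Hinton II broth. Serial dilutions of piperacillin were tested with BLI-489 held at a constant 4 μg/ml. Inoculum was 10^5 CFU/ml. Plates were incubated 18 to 22 h at 35°C in ambient air. MIC was the lowest concentration giving complete growth inhibition by unaided eye.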
# [3] = test system: Staphylococcus epidermidis; experiment: Antimicrobial activity against methicillin-resistant Staphylococcus epidermidis clinical isolate after 18 to 22 hrs by broth microdilution method in presence of beta-lactamase inhibitor Tazobactam
# Outline: (§1)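 CLSI broth microdilution in Mueller-Hinton II broth. Antibiotic in serial dilution with the β-lactamase inhibitor held at a constant 4 μg/ml. Inoculum 10^5 CFU/ml. Incubated 18 to 22 h at 35°C in ambient air.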
# [4] = test system: Staphylococcus aureus; experiment: Antimicrobial activity against methicillin-resistant Staphylococcus aureus clinical isolate after 18 to 22 hrs by broth microdilution method in presence of beta-lactamase inhibitor BLI-489; outline: as §1
# [5] = test system: Providencia stuartii; experiment: Antimicrobial activity against Providencia stuartii clinical isolate after 18 to 22 hrs by broth microdilution method in presence of beta-lactamase inhibitor Tazobactam
# Outline: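 Piperacillin-tazobactam was tested by CLSI broth microdilution in Mueller-Hinton II broth against clinical isolates. Inoculum was 10^5 CFU/ml, with 18 to 22 h incubation at 35°C in ambient air. MIC was read as the lowest concentration completely inhibiting visible growth.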
compound,measurement,setting,value
CCN1CCN(C(=O)N[C@@H](C(=O)N[C@@H]2C(=O)N3[C@@H]2SC(C)(C)[C@@H]3C(=O)O)c2ccccc2)C(=O)C1=O [PIPERACILLIN],MIC,[1],≤ 0.015 µg/mL
same,MIC50,[1],≤ 0.015 µg/mL
same,MIC90,[1],≤ 0.015 µg/mL
same,MIC50,[2],64 µg/mL
same,MIC90,[2],128 µg/mL
same,MIC50,[3],1 µg/mL
same,MIC90,[3],8 µg/mL
same,MIC50,[4],32 µg/mL
same,MIC50,[5],2 µg/mL
same,MIC90,[5],16 µg/mL
